The source made the active and inactive calls.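 How the source made its calls: active means compounds whose fitted half-maximal concentration for reducing fibroblast viability is 100 µM or lower; inactive means the rest.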
These compounds were tested on LL 47 lung fibroblast viability, ATP luminescence (assay: inhibition of LL 47 lung fibroblast growth, concentration-response curve, selectivity screen for endothelial cell growth inhibitor project, cellular system, ATP luminescence readout (AID 821)).
Method in brief: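 Test system: human lung fibroblasts, LL 47 line / Amount: 1,150 cells/well / Schedule: 72 h compound treatment at 37 °C after overnight attachment / Technique: CellTiter-Glo luminescence readout of viable cells / Measure: percent viability relative to untreated wells, EC50 via 4-parameter fit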

Row | SMILES | EC50
1 | Oc1c(I)cc(Cl)c2cccnc12 | 11.4 µM
2 | O=[N+]([O-])c1ccc(Sc2cccc3cccnc23)c([N+](=O)[O-])c1 | 5.03 µM
3 | CC(C)=CCC/C(C)=C/CCC(C)NCCN1CCNCC1 (stereo not given) | 10.4 µM
4 | Cc1ccccc1-c1nc(CN2CCC(C(=O)NCCCN3CC(C)CC(C)C3)CC2)c(C)o1 (stereo not given) | 10.6 µM
5 | CCn1c(SCC(=O)Nc2cc(C)on2)nc2sc3c(c2c1=O)CCCC3 | > 10 µM (inactive)
6 | CCc1[nH]nc2c1C(c1ccc(Br)s1)C(C#N)=C(N)O2 (stereo not given) | 13.6 µM
7 | COc1ccc2c(c1)c1nc3ccccc3nc1n2CC(=O)OC(C)C | 15.5 µM
8 | COc1ccc2oc(=O)c(-c3nnc(NCc4ccco4)s3)cc2c1 | 8 µM
9 | O=C(CN1CCCC1)Nc1ccc(-c2nc3cc(NC(=O)CN4CCCC4)ccc3o2)cc1 | 7.33 µM
10 | CCN(CC)c1ccc2c(c1)oc(=O)c1c(Cl)cc(=O)oc12 | 7.29 µM
11 | O=C(C#Cc1cccc([N+](=O)[O-])c1)c1ccccc1 | 18.5 µM
12 | O=C(c1nn2c(C(F)(F)F)cc(-c3ccco3)nc2c1Br)N1CCCc2ccccc21 | 4.78 µM
13 | Cc1sc2ncnc(NCC(C)(C)N3CCOCC3)c2c1C | > 10 µM (inactive)
14 | Oc1ccccc1/C=N/Nc1nccnc1Cl | 2.08 µM
15 | COc1cc(C(=O)Oc2c(CN3CCOCC3)cc(Cl)c3cccnc23)cc(OC)c1OC | 4.05 µM
16 | Cc1ccc(-n2c(SCC(=O)Nc3ccc4c(c3)OCO4)nnc2-c2cccs2)cc1 | 17.5 µM
17 | CCC(=O)N1c2ccc(S(=O)(=O)CCC(=O)N3CCn4c3nc3ccccc34)cc2CC1C (stereo not given) | 9.63 µM
18 | CCOC(=O)c1c(NC(=O)CCl)sc(C(=O)N(CC)CC)c1C | 6.25 µM
19 | Cc1ccccc1NS(=O)(=O)c1ccc(N2CCCC2=O)cc1 | 16.3 µM
20 | Cc1cc(C)n(-c2nc3ccccc3c(=O)n2OCC(=O)OCc2ccccc2)n1 | 4 µM
21 | Cc1ccccc1CS(=O)(=O)c1nnc([C@H](Cc2ccccc2)NC(=O)OC(C)(C)C)o1 | 13.1 µM
22 | CC(C)c1nnc(NC(=O)CCS(=O)(=O)c2nc(-c3cccs3)cc(C(F)(F)F)n2)s1 | 12.8 µM
23 | c1ccc2c(c1)oc1c(Nc3ccc(CN4CCOCC4)cc3)ncnc12 | 17.2 µM
24 | Cc1sc2nc(SCC(=O)C(C)(C)C)n(Cc3ccco3)c(=O)c2c1C | 16.9 µM
25 | Cc1cc(C)c2c(=O)n(CC(=O)NCCCN3CCN(c4ccccc4F)CC3)sc2n1 | 10.2 µM

Row | SMILES | EC50
26 | O=C(/C=C/c1ccc(Cl)cc1)c1cccnc1 | 19.7 µM
27 | c1ccc(-c2nc3nonc3nc2-c2ccccc2)cc1 | 15.2 µM
28 | Cc1ccc(C)n1NC(=O)c1ccccc1O | 10.3 µM
29 | COc1ccc(-n2nnnc2S(=O)(=O)CC(=O)N2CCCCC2)cc1 | 6.12 µM
30 | CC(=O)Nc1ccc(NC2=Nc3ccccc3N3C2=Nc2c(c(C)nn2-c2ccccc2)C3c2ccccc2)cc1 (stereo not given) | 12.2 µM
31 | CC1=NOC(=O)/C1=C/c1ccc(-c2ccc(Cl)cc2)o1 | 13.9 µM
32 | O=c1[nH]c2cc3c(cc2cc1C(c1nnnn1Cc1ccccc1)N1CCCCCC1)OCCO3 (stereo not given) | 19.1 µM
33 | CC(C)CNC(=O)c1coc(=O)c(Br)c1 | 20.5 µM
34 | O=c1[nH]c2cc3c(cc2cc1C(c1nnnn1C1CCCCC1)N1CCSCC1)OCCO3 (stereo not given) | 19.7 µM
35 | Cc1cc2c(N=O)c(NO)ccc2[nH]1 | 2.93 µM
36 | COc1ccc(C2Oc3ccccc3C3=C2C(c2cccs2)n2ncnc2N3)cc1 (stereo not given) | 19.2 µM
37 | CC(C)COC(=O)c1ccc2c(c1O)C(=O)c1ccccc1C2=O | 17.9 µM
38 | O=c1cc(-c2ccccc2)[nH]n1-c1nc2ccccc2[nH]1 | 5.6 µM
39 | CCOc1cccc(-n2nnnc2-c2ccc(OC)cc2)c1 | 19.9 µM
40 | COc1ccc(NC(=O)/C(Cl)=C(/Cl)S(=O)(=O)Cc2ccccc2)cn1 | 6.19 µM
41 | Cc1cc(NC(c2cccnc2)c2ccc3cccnc3c2O)no1 (stereo not given) | 2.93 µM
42 | Fc1ccc2c(Cl)c(-c3nnc(-c4cccs4)o3)sc2c1 | 11.4 µM
43 | CCc1ccc(-c2nc(CN3CCC(C(=O)N4CCN(c5ccccc5)CC4)CC3)c(C)o2)cc1 | 18.7 µM
44 | COc1cc(NC(=O)Nc2cccc(Cl)c2)c(OC)cc1NC(=O)CN1CCCCC1 | 20.3 µM
45 | CCCc1[nH]nc2c1C(c1ccc(Br)s1)C(C#N)=C(N)O2 (stereo not given) | 9.62 µM
46 | COc1cccc(C(=O)Oc2c(CN3CCOCC3)cc(Cl)c3cccnc23)c1 | 5.95 µM
47 | Cc1cc(NC(=O)c2cc(-c3ccncc3)nc3c(C)cccc23)no1 | 9.48 µM
48 | CCN(CC)CCn1c2ccccc2c2cnc(N)c(C#N)c21 | 9.65 µM
49 | CC(=O)C(C(C)=O)c1c(Cl)c(O)c(O)c2c(C(=O)c3ccccc3)coc12 | 14.5 µM
50 | Cn1c2ccccc2c(=O)c2c(=O)n(C3CCCCC3)c(-c3cccs3)nc21 | 14.2 µM

Row | SMILES | EC50
51 | CCC(=O)OCCNc1cc(Sc2nc3ccccc3s2)c2nonc2c1[N+](=O)[O-] | 6.76 µM
52 | COc1ccc(-c2ccc(C#N)c(SCC(=O)Nc3sc4c(c3C#N)CCC4)n2)cc1OC | 20.1 µM
53 | CCOC(=O)c1cnc(-n2nc(C)cc2C)nc1NCCc1ccccc1 | 14.2 µM
54 | COc1ccc(Nc2nc(N3CCCC3)nc3ccccc23)c(OC)c1 | 14.4 µM
55 | Cc1ccc2[nH]c3c(c2c1)CCCC3=O | > 10 µM (inactive)
56 | CCOC(=O)c1sc(SCC(=O)Nc2ccc(N(C)C)cc2)nc1N | 11.8 µM
57 | O=S1(=O)C=C(Sc2nnc(-c3ccccc3)o2)c2ccccc21 | 1.71 µM
58 | Cc1cc(NC(=O)CSc2nc3c(sc4ccccc43)c(=O)n2CCCN2CCOCC2)n[nH]1 | > 10 µM (inactive)
59 | COc1cc(/C=C(/C(=O)c2cccs2)c2nc3ccccc3[nH]2)cc(OC)c1O | 8.69 µM
60 | CCSc1nnc(NC(=O)c2ccccn2)s1 | 16.5 µM
61 | CCN(CC)CCn1c(=N)n(CCOc2ccccc2)c2ccccc21 | 10.7 µM
62 | N#CCC(=O)Nc1ncn(Cc2ccccc2Cl)n1 | 19.7 µM
63 | CCc1ccc2c(c1)/C(=C/C(=O)c1cccs1)C(=O)N2 | 3.48 µM
64 | Cc1ccc(-c2nn3c(C)nnc3s2)cc1NC(=O)c1ccc(-c2cccc(Cl)c2)o1 | 13.1 µM
65 | COc1ccc(CC(=O)Nc2ccc(-c3nnc(-c4ccc(C)cc4)o3)cc2)cc1 | 12.8 µM
66 | Cc1ccc(NC(=O)c2cc(NC(=O)c3ccco3)ccc2N2CCCCC2)cc1 | 18 µM
67 | COC(=O)CS(=O)(=O)c1nnc([C@H](Cc2ccccc2)NC(=O)OC(C)(C)C)o1 | 7.97 µM
68 | O=C(Nc1cccnc1)c1ccc(Br)s1 | 13.1 µM
69 | COc1ccccc1-c1nnc2n1N=C(c1ccc(O)c(O)c1)CS2 | 2.68 µM
70 | CCOC(=O)c1cnc(-n2nc(C)cc2C)nc1Nc1ccc(N(C)C)cc1 | 14.6 µM
71 | COC(=O)CCS(=O)(=O)c1nc(-c2ccccc2)cc(C(F)(F)F)n1 | 14.4 µM
72 | O=C(Oc1ccccc1-c1nnco1)c1ccc(Cl)cc1 | 5.03 µM
73 | CCCCS(=O)(=O)/C=C\C=C/S(=O)(=O)CCCC | 0.936 µM
74 | c1ccc(-c2noc(-c3ccc4c(c3)OCO4)n2)nc1 | 10.5 µM
75 | C=CCn1c(SCC(=O)c2c(N)n(CCC)c(=O)n(C)c2=O)nc2sc(CC)cc2c1=O | 15.3 µM

Source: PubChem BioAssay AID821 (SRMLSC, 2007)
